Activity and inhibition data for 8 compounds are collected here from ChEMBL document CHEMBL3994600, “Anthenosides L-U, Steroidal Glycosides with Unusual Structural Features from the Starfish Anthenea aspera” (J Nat Prod, 2016).

Each structure is given as a SMILES string.

Data set [1] deals with Splenocyte. Briefly: Cytotoxicity against Balb/c mouse splenocytes assessed as reduction in cell viability by MTT assay. It is filed as cell-based. An outline of the steps:
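BALB/C spleen homogenized in PBS pH 7.4, filtered through nylon voile, washed three times by centrifugation (450g, 5 min), resuspended in PBS at (2−5) × 10^6 cells/mL. Viability measured by standard MTT method; at least triplicate, mean ± SD.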
Background: Tetrazolium assays rely on reduction of a dye to a coloured formazan, in cell work by metabolically active cells.

The test system of data set [2] is Erythrocyte. Description: Hemolytic activity against CD-1 mouse erythrocytes after 1 hr by spectroscopic method. Format: ADME, cell-based. An outline of the steps: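 CD-1 mouse blood erythrocytes washed three times in PBS pH 7.4 (450g, 5 min), resuspended to OD700 1.5, kept on ice. Suspension mixed 9:1 with test solution at various concentrations, 37 °C for 1 h. Cells pelleted; supernatant hemoglobin read at 570 nm. Expressed as % hemolysis versus control; EC50 reported.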

For data set [3], the system named is RAW264.7. Briefly: Induction of ROS generation in mouse RAW264.7 cells at 10 uM after 24 hrs by 2,7-dichlorodihydrofluorescein diacetate staining based fluorescence assay. Particulars: raw264.7, 24 h; call rule not given here. It is filed as cell-based.
Data set [4] concerns Ehrlich. Description: Cytotoxicity against mouse Ehrlich carcinoma cells assessed as reduction in cell viability by MTT assay. It is filed as cell-based. The essentials: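 Ehrlich ascites carcinoma (tetraploid strain) grown in the peritoneal cavity of 18–20 g CD-1 mice. Cells harvested 7−10 days after inoculation, washed twice in PBS pH 7.4 (450g, 5 min), resuspended in serum-free RPMI-1640 at about (1−2) × 10^6 cells/mL. Standard MTT viability read-out; at least triplicate, mean ± SD.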

Data set [5] has as its system RAW264.7. Description: Cytotoxicity against mouse RAW264.7 cells assessed as reduction in cell viability by MTT assay. Format: cell-based. An outline of the steps: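 Macrophages (ATCC) grown in DMEM with 10% FBS at 37 °C, humidified 5% CO2. Viability by standard MTT method; at least triplicate, mean ± SD.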
In data set [6] the test system is RAW264.7. Description: Immunomodulatory activity in mouse RAW264.7 cells assessed as inhibition of LPS-induced ROS level at 10 uM after 24 hrs by 2,7-dichlorodihydrofluorescein diacetate staining based fluorescence assay relative to control. It is filed as functional. Particulars: RAW264.7, 24 h. An outline of the steps:
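Macrophages allowed to adhere 2 h at 37 °C, 5% CO2, then exposed to compounds at 10 μM for 24 h. In each experiment compounds were co-incubated with E. coli 055:B5 LPS (1.0 μg/mL). H2DCF-DA added (final 10 μM), 10 min at 37 °C. Fluorescence read at 485/518 nm; at least triplicate, mean ± SD, Student's t test (p < 0.05).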

Consider `COC[C@@H](O)[C@@H]1O[C@@H](O[C@@H]2C3=C4C[C@@H](O[C@@H]5O[C@H](CO)[C@@H](O)[C@H](OC)[C@H]5O)[C@H]([C@H](C)CCCC(C)C)[C@@]4(C)CC[C@@H]3[C@@]3(C)CC[C@@H](O)C[C@@H]3[C@@H]2O)[C@H](O)[C@H]1O`, for which the Activity entry in data set [1], in data set [2], in data set [3], in data set [4] and in data set [5] was “Non-Toxic” throughout.

Turning to `CO[C@@H]1[C@@H](O)[C@H](O[C@@H]2CC3=C4[C@@H](O)[C@@H](O)[C@H]5C[C@H](O)CC[C@]5(C)[C@H]4CC[C@]3(C)[C@H]2[C@H](C)/C=C/[C@@H](C)C(C)C)O[C@H]1[C@H](O)CO`, the Activity entry in data set [1], in data set [2], in data set [3], in data set [4] and in data set [5] was “Non-Toxic” in each case.

As to `COC[C@@H](O)[C@@H]1O[C@@H](O[C@@H]2C3=C4C[C@@H](O[C@@H]5O[C@@H]([C@H](O)COC)[C@H](O)[C@H]5O)[C@H]([C@H](C)/C=C/[C@@H](C)C(C)C)[C@@]4(C)CC[C@@H]3[C@@]3(C)CC[C@@H](O)C[C@@H]3[C@@H]2O)[C@H](O)[C@H]1O`, the Activity entry in data set [1], in data set [2], in data set [3], in data set [4] and in data set [5] was “Non-Toxic” throughout.

One may read the inhibition as the drop in the measured response relative to a control, in per cent. Turning to `CO[C@@H]1[C@@H](O)[C@H](O[C@@H]2CC3=C4[C@@H](O)[C@@H](O)[C@H]5C[C@H](O)CC[C@]5(C)[C@H]4CC[C@]3(C)[C@H]2[C@H](C)/C=C/[C@@H](C)C(C)C)O[C@H](CO)[C@H]1O`, the Activity entry in data set [1], in data set [2], in data set [3], in data set [4] and in data set [5] was “Non-Toxic” throughout. Besides, in data set [6], the inhibition at 10 µM was determined as 24%.

With `CO[C@@H]1[C@@H](O)[C@H](O[C@@H]2CC3=C4[C@@H](O)[C@@H](O)[C@H]5C[C@H](O)CC[C@]5(C)[C@H]4CC[C@]3(C)[C@H]2[C@H](C)/C=C/C(C)C)O[C@H](CO)[C@H]1O`, the Activity result in data set [1], in data set [2], in data set [3], in data set [4] and in data set [5] was “Non-Toxic” each time.

`COC[C@@H](O)[C@@H]1O[C@@H](O[C@@H]2CC3=C4[C@@H](O)[C@@H](O)[C@H]5C[C@H](O)CC[C@]5(C)[C@H]4CC[C@]3(C)[C@H]2[C@H](C)/C=C/[C@@H](C)C(C)C)[C@H](O)[C@H]1O`: the Activity entry in data set [1], in data set [2], in data set [3], in data set [4] and in data set [5] was “Non-Toxic” throughout.

For `C=C(CC[C@@H](C)[C@H]1[C@H](O[C@@H]2O[C@@H]([C@H](O)COC)[C@H](O)[C@H]2O)CC2=C3[C@@H](O[C@@H]4O[C@@H]([C@H](O)CO)[C@H](OC)[C@H]4O)[C@@H](O)[C@H]4C[C@H](O)CC[C@]4(C)[C@H]3CC[C@@]21C)C(C)C`, the Activity entry in data set [1], in data set [2], in data set [3], in data set [4] and in data set [5] was “Non-Toxic” throughout.

With `COC[C@@H](O)[C@@H]1O[C@@H](O[C@@H]2C3=C4C[C@@H](O[C@@H]5O[C@H](CO)[C@@H](O)[C@H](OC)[C@H]5O)[C@H]([C@H](C)/C=C/CC(C)C)[C@@]4(C)CC[C@@H]3[C@@]3(C)CC[C@@H](O)C[C@@H]3[C@@H]2O)[C@H](O)[C@H]1O`, the Activity entry in data set [1], in data set [2], in data set [3], in data set [4] and in data set [5] was “Non-Toxic” in each case.
